{
  "source": "paper PMC4327942",
  "about": "(Chemistry & biology, 2010)",
  "key": {"[1]": {"test_system": "HIF ODD-luciferase reporter", "assay": "HTS of SH-SY5Y ODD-luc reporter cells, 384-well, 10 μM compound, 3 hr", "format": "cell-based, human", "conditions": "for activation at 10 µM: Homo sapiens, SH-SY5Y, 3 h, read-out: reporter activation (%)"}, "[2]": {"test_system": "HIF ODD-luciferase reporter", "assay": "ODD-luc reporter activation, concentration titration in 96-well plates", "format": "cell-based, human", "conditions": "SH-SY5Y; for IC50: Homo sapiens, read-out: IC50 (reporter activation); for “Lag,” (concentration lag of reporter titration curve): ODD-luc reporter"}, "[3]": {"assay": "Iron binding by displacement of calcein from its complex with iron", "format": "physicochemical", "conditions": "for ka, association rate constant for iron binding: calcein-iron complex 1 μM:1 μM, oxyquinoline 5-20 μM; for Kd: read-out: KFe, apparent iron binding constant, calcein displacement, 5 mM Tris-HCl buffer (pH 7.5)"}, "[4]": {"test_system": "cortical neurons", "assay": "Neuroprotection in HCA", "format": "cell-based, rat", "conditions": "HCA model", "in_short": "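Forebrain neurons from E17 Sprague-Dawley rat embryos were plated at 10^6 cells/ml in 96-well plates. After 16 hr they were rinsed with warm PBS and moved to MEM containing 5 mM HCA plus test compound (0.25-2 μM). Incubation ran 24 hr or longer, until HCA-only controls reached 90% death. Viability was read by MTT.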"}, "[5]": {"conditions": "10 μM, 3 hr, SH-SY5Y-ODD-luc cells"}},
  "data": [
    {"compound": "O=C(C=C(O)c1ccccc1)c1ccccc1O", "note": "[2′β-dihydroxychalcone]", "values": [
      {"measurement": "reporter activation (fold)", "setting": "[1]; [5]", "value": 7.5, "unit": "fold"},
      {"measurement": "reporter activation (%)", "setting": "[1]; 10 μM, 3 hr, SH-SY5Y-ODD-luc cells, ciclopirox = 100%, DMSO = 0%", "value": 71, "unit": "%"}
    ]},
    {"compound": "O=C1/C(=N\\Nc2nc3ccccc3s2)C(c2ccccc2)=NN1c1ccccc1", "note": "[(Z)-4-(benzo[d]thiazol-2-yl-hydrazono)-1,3-diphenyl-1H-pyrazol-5(4H)-one]", "values": [
      {"measurement": "activation at 10 µM", "setting": "[1]", "value": 70, "unit": "%"}
    ]},
    {"compound": "Cc1cc(C2CCCCC2)n(O)c(=O)c1", "note": "[Ciclopirox, ciclopirox]", "values": [
      {"measurement": "increase of background signal for the wild-type ODD-luc reporter (PYIP line)", "setting": "[1]; 10 μM, 3 hr incubation", "value": 10, "unit": "fold"},
      {"measurement": "reporter signal as % of the threshold value (control line AYIA)", "setting": "[1]; 10 μM, 3 hr incubation, PYIP line", "value": "~50", "unit": "%"},
      {"measurement": "IC50", "setting": "[2]", "value": "4500 ± 500", "unit": "nM"},
      {"measurement": "“Lag,” (concentration lag of reporter titration curve)", "setting": "[2]", "value": "2 ± 0.5", "unit": "µM"},
      {"measurement": "ka, association rate constant for iron binding", "setting": "[3]", "value": "300 ± 50", "unit": "M⁻¹ s⁻¹"},
      {"measurement": "Kd", "setting": "[3]", "value": "80 ± 20", "unit": "nM"}
    ]},
    {"compound": "O=C1/C(=N\\Nc2nccs2)C(c2ccccc2)=NN1c1ccccc1", "note": "[I, (Z)-1,3-diphenyl-4-(thiazol-2-yl-hydrazono)-1H-pyrazol-5(4H)-one]", "values": [
      {"measurement": "activation at 10 µM", "setting": "[1]", "value": 86, "unit": "%"}
    ]},
    {"compound": "NNc1nc(-c2ccccc2)cc(-c2ccccc2)n1", "note": "[II, 2-hydrazinyl-4,6-diphenylpyrimidine]", "values": [
      {"measurement": "reporter activation (fold)", "setting": "[1]; [5]", "value": 6.7, "unit": "fold"},
      {"measurement": "activation at 10 µM", "setting": "[1]", "value": 64, "unit": "%"},
      {"measurement": "iron chelation properties in solution (in words)", "setting": "[3]", "value": "no iron chelation properties in solution"}
    ]},
    {"compound": "S=C(Nc1ccccc1)Nc1nccs1", "note": "[III, 1-phenyl-3-(1,3-thiazol-2-yl)thiourea]", "values": [
      {"measurement": "reporter activation (fold)", "setting": "[1]; [5]", "value": 5, "unit": "fold"},
      {"measurement": "activation at 10 µM", "setting": "[1]", "value": 41, "unit": "%"}
    ]},
    {"compound": "N[C@@H](Cc1ccc(O)c(O)c1)C(=O)O", "note": "[L-Dopa]", "values": [
      {"measurement": "reporter activation (fold)", "setting": "[1]; [5]", "value": 3, "unit": "fold"},
      {"measurement": "activation at 10 µM", "setting": "[1]", "value": 21, "unit": "%"}
    ]},
    {"compound": "Oc1cccc2cccnc12", "note": "[Oxyquinoline, 8-hydroxyquinoline]", "values": [
      {"measurement": "reporter activation (fold)", "setting": "[1]; [5]", "value": "4-5 fold"},
      {"measurement": "activation at 10 µM", "setting": "[1]", "value": "35 to 45", "unit": "%"},
      {"measurement": "IC50", "setting": "[2]", "value": "10000 ± 1000", "unit": "nM"},
      {"measurement": "“Lag,” (concentration lag of reporter titration curve)", "setting": "[2]", "value": "4 ± 0.5", "unit": "µM"},
      {"measurement": "ka, association rate constant for iron binding", "setting": "[3]", "value": "110 ± 20", "unit": "M⁻¹ s⁻¹"},
      {"measurement": "Kd", "setting": "[3]", "value": "200 ± 50", "unit": "nM"},
      {"measurement": "times less potent as neuroprotectants (versus compounds 7 and 8)", "setting": "[4]", "value": "20-40 times"}
    ]}
  ]
}
